Laboratory results as given in article PMC12401554 (Archives of toxicology, 2023).

Assays:
2D HepaRG cells [1] = assay: CometChip assay; type: cell-based, human; details: 24-h exposure; for Fold increase of DNA damage over the vehicle control: at the maximum concentration shown in the table
2D HepaRG cells [2] = assay: HT flow-cytometry-based MN assay in 2D HepaRG cells; type: cell-based, human; details: for Fold increase of MN formation over the vehicle control: at the maximum concentration shown in the table
3D HepaRG spheroids [3] = assay: CometChip assay; type: cell-based, human; details: for Outcome, CometChip assay / Fold increase of DNA damage over the vehicle control: 24-h exposure; for Fold increase of DNA damage over the vehicle control: at the maximum concentration shown in the table; for BMC50 estimate for DNA strand breakage, rank among the eight nitrosamines: PROAST exponential model
[4] = ref European Chemicals Agency (ECHA) Classification and Labelling Inventory; cited from earlier work
rat [5] = details: ref Lhasa Carcinogenicity Database; cited from earlier work
3D HepaRG spheroids [6] = assay: HT flow-cytometry-based MN assay in 3D HepaRG spheroids; type: cell-based, human; details: for Fold increase of MN formation over the vehicle control: at the maximum concentration shown in the table
[7] = test system: CYP2A6-expressing TK6 cells; details: ref Li et al. 2022; cited from earlier work
2D HepaRG cells [8] = assay: ATP assay; type: cell-based, human; details: 24-h exposure, at concentrations up to 10 mM
Method in brief: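 Differentiated HepaRG cells (passages 16–19) replated at 5 × 10^4 cells/well as 2D monolayers and treated 3 days after seeding. Exposure was 24 h at 37 °C in 5% CO2 in differentiation medium, with final DMSO ≤1%. Viability was read by CellTiter-Glo luminescence as %ATP relative to vehicle control, from at least three independent experiments.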

3D HepaRG spheroids [9] = assay: ATP assay; type: cell-based, human; details: 24-h exposure, at concentrations up to 10 mM
Method in brief: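 Differentiated HepaRG cells (passages 16–19) were seeded at 5 × 10^3 cells per spheroid in ultra-low-attachment plates. On Day 10, 7–8 spheroids were pooled per well and exposed for 24 h at 37 °C in 5% CO2, with final DMSO ≤1%. ATP was measured with the CellTiter-Glo 3D kit as % of vehicle control, from at least three independent experiments.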

rat [10] = details: ref Ambient water quality criteria for nitrosamines, US Environmental Protection Agency; cited from earlier work
[11] = ref IARC Monographs, Volumes 1–133; IARC 1978; cited from earlier work
3D HepaRG spheroids [12] = assay: MultiFlow DNA damage assay; type: cell-based, human; details: 3D HepaRG cultures, PROAST exponential model
Method in brief: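 Spheroids were exposed for 24 h in differentiation medium containing 100 ng/ml hEGF, then kept 5 days in the same medium without test compound. They were dissociated with Accutase and stained 1 h at room temperature for γH2A.X, phospho-H3 and P53, then analysed by flow cytometry. Responses are median-fluorescence fold-changes versus vehicle. BMC50 (50% increase over vehicle; 90% CI) came from exponential-model benchmark analysis with compound as covariate.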

Namalva cells = details: human Burkitt lymphoblastoid cell line, ref Janzowski et al. 1989; cited from earlier work
[13] = test system: wild-type TK6 cells or TK6 cells transduced with human CYP1A1, 2A6, 2E1, or 3A4 genes; details: ref Li et al. 2022; cited from earlier work
[14] = test system: animal species, including frog, rodent, rabbit, and monkey; details: ref Bogovski and Bogovski 1981; cited from earlier work
Sprague–Dawley rats = details: treated 5 days each week with 1.8 or 12 mg NDIPA for 50 or 40 weeks; ref Lijinsky and Taylor 1979; cited from earlier work

Structure (SMILES)	Outcome, CometChip assay (2D HepaRG cells [1])	Fold increase of DNA damage over the vehicle control (2D HepaRG cells [1])	Outcome, MN assay (2D HepaRG cells [2])	Fold increase of MN formation over the vehicle control (2D HepaRG cells [2])	Outcome, CometChip assay (3D HepaRG spheroids [3])	Fold increase of DNA damage over the vehicle control (3D HepaRG spheroids [3])	ECHA classification [4]	Gold TD50 in rat (rat [5])	Outcome, MN assay (3D HepaRG spheroids [6])	Fold increase of MN formation over the vehicle control (3D HepaRG spheroids [6])	Micronucleus (MN) formation [7]	Phosphorylation of histone H2A.X (γH2A.X) [7]	MN response (in words) (2D HepaRG cells [2])	Oral rat LD50 (rat [10])	MN response (in words) (3D HepaRG spheroids [6])	IARC group [11]	other results
CN(CCCC(=O)O)N=O [NMBA, N-nitroso-N-methyl-4-aminobutyric acid]	− (The ratio ≤ 1.5-fold (p ≥ 0.05 vs. vehicle control, green color))	1.0 fold	− (The ratio ≤ 1.5-fold (p ≥ 0.05 vs. vehicle control, green color))	1.4 fold	+ + (2 ≤ ratio < 5)	2.3 fold	Carc.2	0.982 mg/kg/day	+ (1.5 ≤ ratio < 2)	1.8 fold	induced	increased	–	–	–	–	–
CCN(N=O)C(C)C [NEIPA, N-nitrosoethylisopropylamine]	− (The ratio ≤ 1.5-fold (p ≥ 0.05 vs. vehicle control, green color))	1.5 fold	− (The ratio ≤ 1.5-fold (p ≥ 0.05 vs. vehicle control, green color))	1.1 fold	+ + (2 ≤ ratio < 5)	2.4 fold	Carc.1B	–	− (The ratio ≤ 1.5-fold (p ≥ 0.05 vs. vehicle control, green color))	1.3 fold	induced	increased	negative	1100 mg/kg	negative	–	Cytotoxicity (ATP assay) (2D HepaRG cells [8]): less than 30%; Cytotoxicity (ATP assay) (3D HepaRG spheroids [9]): less than 30%
CCCCN(CCCC)N=O [NDBA, N-nitrosodibutylamine]	+ + (2 ≤ ratio < 5)	2.4 fold	+ (1.5 ≤ ratio < 2)	1.5 fold	+ + (2 ≤ ratio < 5)	2.8 fold	Carc.2	0.691 mg/kg/day	+ + (2 ≤ ratio < 5)	2.3 fold	–	increased	–	1200 mg/kg	–	2B	BMC50 value for γH2A.X responses, rank among the eight nitrosamines (3D HepaRG spheroids [12]): lowest; Lowest concentration increasing MN formation (Namalva cells): 10 µM; Lowest concentration increasing sister chromatid exchanges (Namalva cells): 1 µM; MN frequency [13]: didn’t increase
CN(C)N=O [NDMA, N-nitrosodimethylamine]	+ + (2 ≤ ratio < 5)	–	+ + (2 ≤ ratio < 5)	–	+ + + (ratio ≥ 5 (p < 0.05, red color))	–	Carc.1B	–	+ + (2 ≤ ratio < 5)	–	–	–	–	40 mg/kg	–	2A	Number of different animal species in which tumors were induced [14]: 16; BMC50 estimate for DNA strand breakage, rank among the eight nitrosamines (3D HepaRG spheroids [3]): lowest; BMC50 estimate for %MN, rank among the five positive responses (3D HepaRG spheroids [6]; PROAST exponential model): lowest
CC(C)N(N=O)C(C)C [NDIPA, N-nitrosodiisopropylamine]	− (The ratio ≤ 1.5-fold (p ≥ 0.05 vs. vehicle control, green color))	1.1 fold	− (The ratio ≤ 1.5-fold (p ≥ 0.05 vs. vehicle control, green color))	1.1 fold	+ (1.5 ≤ ratio < 2)	1.8 fold	Carc.1B; Muta.1B	–	− (The ratio ≤ 1.5-fold (p ≥ 0.05 vs. vehicle control, green color))	1.2 fold	–	increased	negative	850 mg/kg	negative	–	Cytotoxicity (ATP assay) (2D HepaRG cells [8]): less than 30%; Cytotoxicity (ATP assay) (3D HepaRG spheroids [9]): less than 30%; BMC50 value for γH2A.X responses, rank among the eight nitrosamines (3D HepaRG spheroids [12]): highest; BMC50 estimate for DNA strand breakage, rank among the eight nitrosamines (3D HepaRG spheroids [3]): highest; Carcinogenicity in Sprague–Dawley rats (in words) (Sprague–Dawley rats): weak carcinogen
CCN(CC)N=O [NDEA, N-nitrosodiethylamine]	+ + (2 ≤ ratio < 5)	2.3 fold	+ (1.5 ≤ ratio < 2)	1.7 fold	+ + (2 ≤ ratio < 5)	2.6 fold	Carc.1A/1B; Muta.2	0.0265 mg/kg/day	+ + (2 ≤ ratio < 5)	2.2 fold	induced	increased	–	280 mg/kg	–	2A	Number of different animal species in which tumors were induced [14]: 26
CN(N=O)c1ccccc1 [NMPA, N-nitrosomethylphenylamine]	− (The ratio ≤ 1.5-fold (p ≥ 0.05 vs. vehicle control, green color))	–	− (The ratio ≤ 1.5-fold (p ≥ 0.05 vs. vehicle control, green color))	–	+ + (2 ≤ ratio < 5)	–	Carc.2	–	+ + (2 ≤ ratio < 5)	–	induced	increased	–	280 mg/kg	–	–	–
O=NN1CCN(C2CCCC2)CC1 [CPNP, N-cyclopentyl-4-nitrosopiperazine]	− (The ratio ≤ 1.5-fold (p ≥ 0.05 vs. vehicle control, green color))	0.9 fold	− (The ratio ≤ 1.5-fold (p ≥ 0.05 vs. vehicle control, green color))	1.4 fold	+ + (2 ≤ ratio < 5)	2.3 fold	Carc.1B	–	− (The ratio ≤ 1.5-fold (p ≥ 0.05 vs. vehicle control, green color))	1.4 fold	–	–	negative	–	negative	–	–
